These entries were drawn from the full list.
HKDC1 activator: activators of human hexokinase HKDC1; Q2TB90; recombinant HKDC1, G6PDH/diaphorase resazurin fluorescence; active compounds read low; activity change, negative = activation, % at 20 µM; 0.056% of 340,000 active;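 active = activation of 40% or more at 20 µM, a change of -40% or lower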
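Signal: coupled resazurin-to-resorufin fluorescence, Ex 525/Em 613 nm. Test system: in-house human HKDC1 enzyme, G6PDH and diaphorase coupling enzymes. Quantity: HKDC1 5 µg/mL. Timing: 90 min reaction at room temperature, dark.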
Large screens that a line does not name were inactive.

Cc1ccc2c(c1C)NC(C(=O)O)C1CC=CC21 (stereo not drawn)	none
CCN(CC)S(=O)(=O)c1cccc(C(=O)N/N=C(\C)c2ccc(O)cc2O)c1	HKDC1 activator -43
CCCCNC(=O)c1sc(=S)n2c1[nH]c(=O)c1ccccc12	none
Cn1cnc([N+](=O)[O-])c1Sc1ccc(Br)cc1	HKDC1 activator -58
CCC(C)(C)NC(=O)C1CCC(CNS(=O)(=O)c2cccc3nsnc23)CC1 (stereo not drawn)	none
COc1ccc(C2=CC3=C(Br)C(=O)C(C)(OC(=O)c4ccco4)C(=O)C3=CO2)cc1 (stereo not drawn)	none
O=C1C(Cl)=C(NCc2cccnc2)C(=O)c2ccccc21	HKDC1 activator -45
Cc1ccc(-n2c3nc(=O)[nH]c(=O)c-3cc3cc([N+](=O)[O-])ccc32)cc1C	none
CC1(C)Cc2c(c(N3CCOCC3)nc3sc4c(NCC5CCCO5)nnnc4c23)CS1 (stereo not drawn)	none
CCc1nc2c(c(=O)c3ccccc3n2C)c(=O)n1-c1ccc(F)cc1	none
O=C(NC(=S)NNC(=O)c1ccccc1O)c1ccco1	HKDC1 activator -44
Cc1nn(-c2ccccc2)c(Cl)c1CN(C(=O)CCl)c1ccc(Cl)cc1	none
CC1C/C(=C/c2ccncc2)C(=O)/C(=C/c2ccncc2)C1 (stereo not drawn)	none
Cc1cc(C)n2nc(SCc3nnc(SCc4ccccc4Cl)s3)nc2n1	none
COC(=O)c1ccc2c(c1)C(C)(C)C(/C=C/c1ccccc1O)=[N+]2C	none
O=C1C(=C(I)I)c2ccccc2-c2ccccc21	none
O=[N+]([O-])c1ccc(Sc2nc3ccccc3o2)c([N+](=O)[O-])c1	none
CCCC[n+]1c2ccccc2cc2ccccc21	none
COC(=O)c1ccccc1NC1=C/C(=N\S(=O)(=O)c2cccs2)c2ccccc2C1=O	none
O=C1C(Nc2ccccc2)=C/C(=N/S(=O)(=O)c2cccs2)c2ccccc21	none
O=C(CNC(=O)c1cccs1)N/N=C/c1ccc(O)cc1O	HKDC1 activator -46
Oc1ccc(O)c(Cc2nc3ccccc3s2)c1	none
O=C(O)c1ccc(N2C(=O)/C(=C/c3ccc(-c4ccc([N+](=O)[O-])cc4)o3)C=C2c2ccccc2)cc1	none
COc1ccc(N=c2ssnc2Cl)cc1	HKDC1 activator -55
O=S(=O)(CCSc1nc2ccccc2s1)c1nc2ccccc2s1	none
O=C1C=CC2(C=C1)O[C@H](Cc1ccccc1)[C@@H](Cc1ccccc1)O2	none
CCOC(=O)Cn1c2ccc(F)cc2c2nc(C)sc21	HKDC1 activator -62
O=C1NN(c2cccc(Br)c2)C(=O)/C1=C/c1ccc(-c2cc([N+](=O)[O-])ccc2O)o1	none
Cc1ccc(S(=O)(=O)Nc2ccc(O)c3ccccc23)c(C)c1	none
Cc1ccc(C)c(-n2nnnc2Sc2nnnn2-c2ccccc2)c1	none
CC[n+]1c(/C=C2\Sc3ccccc3N2C)ccc2cccc(C)c21	HKDC1 activator -40
Cc1nc2c(c(=O)c3ccccc3n2C)c(=O)n1-c1ccc(F)cc1	none
Cc1onc(C(=O)Nc2ccc(OC(F)(F)F)cc2)c1[N+](=O)[O-]	none
NC(=NCCCCCCN=C(N)/N=C(\N)Nc1ccc(Cl)cc1)/N=C(\N)Nc1ccc(Cl)cc1	none
COc1ccccc1C1=NNC(=Nc2cccc(S(=O)(=O)N(C)C)c2)SC1	HKDC1 activator -202
CN(C)c1ccc(C=c2c3cc(O)ccc3n3c2cc(-c2ccccc2)[n+]3C)cc1	none
COc1ccc(N(CCCN2C(=O)c3cccc4cccc(c34)C2=O)C(=O)c2cccnc2)cc1	none
COc1ccccc1N(C)S(=O)(=O)c1ccc(Cl)c(C(=O)NCC2(N(C)C)CCCCC2)c1	none
Oc1ccc(/C=N/Nc2ccnc3cc(Cl)ccc23)c(O)c1O	none
O=C1C=C(NCc2ccccc2)c2ccccc2C1=O	none
O=C(O)CCCN1C(=O)/C(=C\C(Cl)=C\c2ccccc2)SC1=S	none
CC(=O)N1CCN(C2c3cccc4cccc(c34)C2NS(=O)(=O)c2ccccc2)CC1 (stereo not drawn)	HKDC1 activator -49
O=C1CSC(=S)N1Nc1ccccc1	HKDC1 activator -44
O=C(CCc1ccccc1)NCC(=O)N/N=C/c1ccc(O)cc1O	HKDC1 activator -43
Cc1ccc(C(=O)c2coc3c2C(=O)C(=O)c2ccccc2-3)cc1	none
COC1=C(Br)C(=O)c2ncccc2C1=O	none
CCOc1ccc(/C=C2/SC(=S)N(CCC(=O)Nc3ccc(C(=O)O)cc3)C2=O)cc1	none
CCN(CC)c1ccc2c(c1)oc(=O)c1c(Cl)cc(=O)oc12	none
Cc1ccc(C)c(S(=O)(=O)Nc2cc(SCC(=O)O)c(O)c3ccccc23)c1	none

Compound activity (PubChem)
